Screens (PubChem BioAssay)
A selection: hits, their analogues and other compounds. The true share with any hit is near 3.7%.
hERG protect: shields human hERG channel from block by proarrhythmic agents | 310,000 tested, 0.51% active | Q12809 | activation (rescue from dofetilide block), less the hit threshold, % at 10 µM | CHO-hERG, FluxOR thallium flux, dofetilide IC70 present;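 active = activation above the mean of controls blocked by dofetilide plus 5 SD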;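 also: thallium influx through hERG after potassium depolarization seen as dye fluorescence rise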
Kir21 inh: Kir2.1 (mouse) channel inhibition. P35561. HEK293-Kir2.1, FluxOR thallium flux fluorescence; stronger effect = lower value. B-score at 10 µM. 310,000 tested, 0.85% active. AID 1672;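 active = fluorescence ratio B-score at or below minus 3 SD of library scores, with starting-brightness B-score within 2 SD, cut at about -4.2 in these data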;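 also: channel flux triggered by added potassium and thallium sulfate stimulus; B-score of peak minus minimum fluorescence over baseline after thallium stimulus; more negative B-score means stronger Kir2.1 block with less thallium influx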
KCNQ1 block: human KCNQ1 channel inhibition | B-score at 10 µM | 310,000 tested, 1.3% active | P51787 | CHO-K1 KCNQ1, FluxOR thallium flux fluorescence; stronger effect = higher value;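 active = compounds whose thallium flux B-score, printed positive for inhibition, exceeds three library SD while starting fluorescence stays within three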;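 also: channel opened by potassium depolarization with thallium stimulus after 20 min compound exposure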
KCNK9 block: human KCNK9 channel inhibition. Q9NPC2. HEK293 KCNK9, FluxOR thallium flux fluorescence; stronger effect = lower value. B-score at 10 µM. 310,000 tested, 1.2% active. AID 488922;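 active = ratio B-score over 3 SD below the library mean, with starting fluorescence within 5 SD of its mean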;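 also: negative B-score means less thallium flux so channel inhibition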
KCNK3 block: human KCNK3 channel inhibition, primary screen; O14649; CHO-KCNK3 thallium flux, FluxOR fluorescence; stronger effect = lower value; B-score at 10 µM; 340,000 tested, 0.84% active;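 active = B-score under library mean minus 4 SD, starting fluorescence ratio at most library mean plus 5 SD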;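 also: more negative B-score means stronger inhibition of thallium flux through KCNK3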
KCNQ1 pot: potentiators or activators of human KCNQ1 potassium channel; AID 2648; CHO-K1 KCNQ1, thallium flux FluxOR fluorescence; stronger effect = higher value; 310,000 tested, 0.35% active; B-score at 10 µM; P51787;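 active = fluorescence ratio B-score, a plate-corrected score, at least three library SD, with initial intensity B-score within 5 SD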
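Test system: CHO-K1 cells stably expressing KCNQ1 / Medium: assay buffer / Also added: depolarizing K+/Tl+ stimulus, K2SO4 and Tl2SO4 each 12.5 mM in 5x stock / Incubation: 90 min dye loading and 20 min compound exposure, both at room temperature / Signal: thallium influx via FluxOR fluorescence, kinetic imaging / Evaluation: B score of baseline-normalized fluorescence ratio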
KCNK3 confirm: human KCNK3 channel inhibition, confirmation assay; CHO-KCNK3 thallium flux, FluxOR fluorescence; 0% buffer, 100% carvedilol maximal block; AID 651638; ratio percent of control, % at 10 µM; 2,400 tested, 99% active; shares compounds with KCNK3 block;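 active = ratio percent of control, averaged over triplicates, above buffer control mean plus 5 SD, cut at about 64% in these data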;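 also: ratio is the fluorescence rise from min to max over baseline after thallium stimulus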
KCNK3 uninduced: counter-screen for KCNK3 inhibitors: effect in non-induced cells; non-induced KCNK3 parental cells, FluxOR thallium flux; stronger effect = lower value; shares compounds with KCNK3 block; thallium flux ratio (lower = more inhibition) at 10 µM; AID 651747; 2,400 tested, 40% active;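 active = thallium flux ratio, averaged over three wells, more than 5 SD below the buffer control mean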;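 also: host cells are CHO cells without KCNK3 induction; ratio is peak minus trough fluorescence over baseline then normalized to buffer controls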
Numbers without * were called inactive; i = inactive; . = no result given.

SMILES	hERG protect	Kir21 inh	KCNQ1 block	KCNK9 block	KCNK3 block	KCNQ1 pot	KCNK3 confirm	KCNK3 uninduced
CCOc1ccc(/C=N/NC(=O)Cc2csc(Nc3cccc(C(F)(F)F)c3)n2)cc1	-4	0.98	i	i	-11*	i	106*	i
COc1cccc(C(=O)COc2cccc(NC(=O)c3ccco3)c2)c1	-8	-0.52	i	-7.3*	-10*	i	120*	0.14*
N#Cc1c(N)nc(SCC(=O)OCc2ccccc2)c(C#N)c1-c1ccco1	-8	-0.79	i	i	-11*	i	87*	i
CCn1c(SCC(=O)Nc2oc(-c3ccccc3)c(-c3ccccc3)c2C#N)nnc1-c1ccncc1	-11	0.73	i	i	-9.3*	i	118*	0.14*
Brc1ccc(CNCc2cccs2)cc1	-3	0.86	i	i	i	i	.	.
c1ccc(C(c2ccccc2)c2ccn[nH]2)cc1	-5	-0.61	i	i	i	i	.	.
CC(C)CC(c1nnnn1Cc1ccco1)N1CCN(c2cccc(Cl)c2)CC1 (stereo not drawn)	-5	-0.43	i	i	-10*	i	126*	i
CC(C)n1c(SCC(=O)N2c3ccccc3Sc3ccccc32)nc2c1c(=O)n(C)c(=O)n2C	-8	0.93	i	i	-11*	i	98*	i
O=C(CN(c1ccc(Br)cc1)S(=O)(=O)c1ccc(Cl)c([N+](=O)[O-])c1)NCC1CCCO1 (stereo not drawn)	.	.	.	.	i	.	.	.
CCOc1ccc(N2C(=O)C3=C(C(c4ccc(Cl)cc4)=NCCN3)C2c2cccnc2)cc1 (stereo not drawn)	-10	0.22	i	i	i	i	.	.
CC(C)NC(=O)[C@H](CSCc1ccccc1)N1Cc2ccccc2C1=O	-6	0.33	i	i	i	i	.	.
O=C(O)Cn1nnc(-c2ccc(OCc3ccccc3Cl)cc2)n1	-3	0.26	i	i	i	i	.	.
C=CCc1c(OC)ccc2c1c(S(=O)(=O)c1ccc(C)cc1)cn2COC	-3	-0.14	i	i	i	i	.	.
COC(=O)C1CCN(C(=O)COC(=O)c2cc(-c3ccccc3)nc3ccc(OC)cc23)CC1	.	.	.	.	-12*	.	105*	i
COc1ccc(CNC(=O)C2CCCN(S(=O)(=O)c3c(C)noc3/C=C/N(C)C)C2)cc1 (stereo not drawn)	-5	-0.36	i	i	i	i	.	.
COc1ccc(Cl)cc1NC(=O)CN(C)C1CCCCC1	-9	-0.5	i	i	i	i	.	.
Cc1ccccc1NC(=O)Cc1nc(COC(=O)CSc2ccccc2)cs1	-15	0.66	i	i	i	i	.	.
O=C(Nc1ccc2c(c1)Cc1ccccc1-2)c1ccc(Br)o1	-7	-0.29	i	i	-10*	i	86*	i
COc1ccc(C(C(=O)NC2CCCCC2)N(C(=O)c2snc(C(N)=O)c2N)c2ccc(OC)cc2OC)cc1 (stereo not drawn)	-8	0.06	i	i	i	i	.	.
COc1cccc(NC(=O)CN2C(=O)COc3ccc(Cl)cc32)c1	-7	-1.2	i	i	-9.8*	i	101*	i
Cc1ccc(CN2CCC(=O)N2)cc1	-2	0.36	i	i	i	i	.	.
Cc1cc(C)cc(C(=O)Nc2cccc(NC(=O)c3ccco3)c2)c1	-11	-0.3	i	-8*	-11*	i	101*	i
Cc1noc(NC(=O)c2ccc(Cl)cc2)c1Cl	-5	0.05	i	i	i	i	.	.
COc1cccc(CN(C)C(=O)c2cc(COc3ccc4ncccc4c3)on2)c1	-19	-1.9	i	i	-9.8*	i	120*	i
S=c1[nH]c(-c2ccccc2)cn1/N=C/c1ccccc1Br	3	-0.54	i	i	i	i	.	.
SMILES	hERG protect	Kir21 inh	KCNQ1 block	KCNK9 block	KCNK3 block	KCNQ1 pot	KCNK3 confirm	KCNK3 uninduced
O=C1/C(=C/c2cccs2)CCC/C1=C\c1cccs1	-12	0.02	i	i	i	i	.	.
Cc1cc(C)c(S(=O)(=O)N2CCN(C(=O)C3CCCO3)CC2)c(C)c1 (stereo not drawn)	.	.	.	.	i	.	.	.
O=C(c1ccc(Cl)c(S(=O)(=O)N2CCCCCC2)c1)N1CCCCC1	-9	-0.6	i	i	i	i	.	.
O=C1/C(=C/c2ccc(Br)cc2)Oc2cc(O)ccc21	-2	-1.1	6*	i	-12*	i	119*	0.13*
C=CS(=O)(=O)c1sc(Cl)c(N2CCOCC2)c1[N+](=O)[O-]	-1	-9.5*	i	i	-9*	11*	125*	0.12*
CCN(CC)c1nc(-c2ccccc2)nc2ccccc12	-12	-0.4	i	i	-9.5*	i	129*	i
CCOc1cc(/C=C2\C(=O)N(CCc3ccc(OC)c(OC)c3)C(C)=C2C(=O)OC)ccc1O	-13	0.44	i	i	i	i	.	.
O=P(Nc1ccccc1)(Nc1ccccc1)c1ccccc1	.	.	.	.	i	.	.	.
N#Cc1nc(COc2ccc(Br)cc2)oc1N1CCCCCC1	-7	0.33	i	i	-15*	i	82*	i
COCCN(C(=S)Nc1cc(C)cc(C)c1)C(C)c1ccco1 (stereo not drawn)	-9	-0.79	i	i	-9*	i	85*	i
CC1CCN(S(=O)(=O)c2ccc(NC(=O)c3cccs3)cc2)CC1	-7	-2.2	i	i	i	i	.	.
Fc1ccccc1C1c2cccn2CCN1C(=S)Nc1ccc(Br)cc1 (stereo not drawn)	-17	-1.1	7*	i	-15*	i	132*	0.12*
Cc1ccccc1OCC(=O)Nc1ccc(N2CCN(C(=O)c3ccco3)CC2)cc1	-7	-0.5	i	i	i	i	.	.
CCOC(=O)C1CCN(c2nc3c(C)cccn3c(=O)c2/C=C(\C#N)S(=O)(=O)c2ccccc2)CC1	-13	-0.99	i	i	-9.3*	i	95*	i
COCCN(CCOC)c1nc(-c2ccc(Cl)cc2)nc2ccccc12	-6	-1.1	i	-7.6*	-9.2*	i	128*	i
